# High-throughput results: PubChem, SRMLSC
# Fibroblast inh – blocks proliferation of human lung fibroblasts. LL 47 human lung fibroblast viability, ATP luminescence; stronger effect = lower value. viability, % at 10 µM. 85,000 compounds, 1.1% hits;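 active means viability at or below 50% in the single dose screen; inactive means viability above 50%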;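 further: compound exposure lasted 72 h before the ATP readout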
#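 Times – overnight cell rest, 72 h compound treatment at 37 °C · Test system – human lung fibroblast line LL 47, low passage · Amount – 1,150 cells in each well · Controls – cell-only wells, no compound · Doses – 0.1% DMSO in all compound wells · Measured by – CellTiter-Glo luminescence · Buffer or medium – IMEM plus 15% FBS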
# HCT116 PTEN-null – growth suppressors of cells with PTEN tumor suppressor deletion. HCT116 PTEN-null viability, CellTiter-Glo, 60 h; stronger effect = lower value. viability, % at 10 µM. 140,000 compounds, 1.2% hits. AID 827;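 active means viability at or below a set limit, 4 SD under the median of all tested compounds, cut at about 3.7% in these data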;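 further: PTEN knockout HCT116 line with beta catenin targeted HCT116 as companion control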
# H69AR growth 86K – blocks growth of human H69AR lung tumor cells; viability, % at 10 µM; 85,000 compounds, 6% hits; H69AR lung tumor viability, ATP luminescence, 72 h; stronger effect = lower value;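 active means viability at or below 40%; inactive means viability above 40%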;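 further: multidrug resistant small cell line overexpressing MRP-1 efflux transporter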
# bCat KO growth – beta-catenin-lacking colon tumor cell growth suppression | viability, % at 10 µM | 140,000 compounds, 1.5% hits | HCT116 beta-catenin knockout viability, CellTiter-Glo, 60 h; stronger effect = lower value | AID 818;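 active means viability at or under a set limit, the compound median less 4 SD, cut at about 6% in these data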
# HUVEC prolif 384 – human endothelial cell proliferation inhibition | HUVEC proliferation, CellTiter-Glo luminescence, 72 h; stronger effect = lower value | viability, % at 10 µM (by protocol) | 86,000 compounds, 1.1% hits;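 active means viability at or below 30%; inactive means viability above 30%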
# Numbers stand for hits; – = inactive; · = not tested or not shown. Many of the other results were omitted from the sample, so hits are more common in it than they were.
SMILES,Fibroblast inh,HCT116 PTEN-null,H69AR growth 86K,bCat KO growth,HUVEC prolif 384
c1ccc(C2C3=C(Nc4ncnn42)c2ccccc2CCC3)cc1 (centres undefined),–,–,–,–,–
N#Cc1cc(-c2ccccc2)cnc1Sc1ccccc1,·,–,·,–,·
CN1CCc2c(sc3c2C(=O)NC(c2cccs2)N3)C1 (centres undefined),–,–,–,–,–
COc1cc(CNC2CCCC2)cc(OC)c1OC,–,–,–,–,–
COc1ccc(/C=C(\C#N)c2nc3ccc(C)cc3[nH]2)cc1Oc1ccc(C(F)(F)F)cc1[N+](=O)[O-],·,1.3,·,1.5,·
O=C(CSc1nnc(-c2ccccn2)n1Cc1ccccc1)Nc1ccc2c(c1)OCO2,–,–,14,–,–
COn1c(C)c(C(C)=O)c2c3nonc3ccc21,–,–,33,–,–
COc1ccc(NC(=O)c2ccco2)c([N+](=O)[O-])c1,·,–,·,–,·
COc1ccc(C(=O)/C=C2/Sc3cc4c(cc3N2C)OCO4)cc1,·,–,·,–,·
C/C(O)=C(\C#N)c1nc2ccccc2[nH]1,·,–,·,–,·
COc1ccc(C(=O)n2cnc(N)n2)cc1,–,–,–,–,–
CCc1nnc(NC(=O)CSc2nnc(COc3ccccc3)n2-c2ccc(C)cc2)s1,–,–,–,–,–
Cc1c(C(=O)c2no[n+]([O-])c2C(=O)c2cnn(C)c2C)cnn1C,–,–,1.8,–,–
CCn1c2ccccc2c2nnc(SCCCn3c(=O)[nH]c4ccccc43)nc21,–,–,22.5,–,–
CC1CCN(CC(=O)N2c3ccccc3CCc3ccccc32)CC1,·,0.8,·,0.8,·
O=S(=O)(c1cccc(-c2nc3ccccc3s2)c1)N1CCOCC1,–,–,–,–,–
CCn1c(SCC(=O)N2c3ccccc3CC2C)nnc1-c1ccco1 (centres undefined),–,·,–,·,–
COc1cc(CNC(C)(C)CO)cc(Br)c1OCc1ccc(Cl)cc1Cl,·,1.6,·,1.3,·
COc1ccc(CC(NC(C)=O)C(=O)NC2CCN(c3nnnn3-c3ccccc3)CC2)cc1 (centres undefined),–,–,–,–,–
Cc1ccc(N=c2ssnc2Cl)cc1,–,–,2.4,–,–
COc1cc(CNC2CCCC2)cc(Cl)c1OCc1ccc(F)cc1,·,–,·,–,·
CCC(=O)N(Cc1cc2ccccc2[nH]c1=O)C(C)C,–,–,–,–,–
Cc1ccc2c(c1)c1cccc3c1n2CCN3CCC(N)=O,–,–,–,–,21
Cc1ccc2c(c1)c1c(n2CC(O)Cn2c(C)nc3ccccc32)CCCC1 (centres undefined),–,–,1.5,–,11
CC1CC(C)CN(C(=O)CSC2=Nc3ccccc3C3=NC(Cc4c[nH]c5ccccc45)C(=O)N23)C1 (centres undefined),–,–,–,–,–
SMILES,Fibroblast inh,HCT116 PTEN-null,H69AR growth 86K,bCat KO growth,HUVEC prolif 384
O=C(/C=C/c1ccccc1)CC(O)(c1ccccc1)C(F)(F)C(F)F (centres undefined),32,·,1.3,2.8,5.3
O=c1cc(-c2c(F)c(F)c(F)c(F)c2F)oc2c(F)c(F)c(F)c(F)c12,17.2,1.5,1.0,1.6,1.6
Cc1cc(N2CCN(c3ccc([N+](=O)[O-])c4cccnc34)CC2)c2ccccc2n1,·,–,·,3.5,·
Cc1ccc(SC(=O)COc2ccccc2C)cc1,–,·,1.7,–,–
CCn1c(C2CC(=O)N(Cc3ccccc3)C2)nc2ccccc21 (centres undefined),–,–,–,–,–
CCOC(=O)C(Cc1ccccc1)NS(=O)(=O)c1ccc(NC(C)=O)cc1 (centres undefined),–,–,–,–,–
CCOC(=O)c1c(NC(=O)Cc2cccs2)sc(C(=O)NC2CCCCC2)c1C,·,–,·,–,·
C=CCCCCCCCCC(=O)Nc1c[nH]c(=O)[nH]c1=O,–,–,–,–,–
CC(Oc1cc(-c2ccccc2)cc2ccccc12)C(=O)N1CCOCC1 (centres undefined),–,–,36,–,–
CCN(CC)c1ccc(/C=N/NC(=S)NCc2ccccc2)c(O)c1,·,–,·,–,·
COc1ccc(C2=Nn3c(nnc3-c3cccnc3)SC2)cc1OC,45,·,–,·,–
CCOC(=O)C1=C(O)c2ccccc2C(=O)/C1=C\c1ccc(CC)cc1,·,–,·,–,·
CCOC(=O)c1nnn(CC(=O)N2N=C(c3ccc(Cl)cc3)CC2c2ccccc2)c1C(=O)OCC (centres undefined),–,–,19,–,–
CCN(CC)S(=O)(=O)c1cc(-c2nnc(-c3ccc(Br)cc3)o2)ccc1Br,–,–,–,–,–
O=C(N/N=C/c1ccc(Br)cc1)c1ccccc1-n1cccc1,–,–,21,–,–
COCCNCc1ccccc1,·,–,·,–,·
O=c1c(Cl)c(Cl)cnn1Cc1ccccc1Cl,·,1.9,·,1.7,·
CCOC(=O)c1sc(Nc2nc3ccc(OC)cc3s2)cc1C,·,–,·,–,·
CCC(C)NCC(=O)Nc1ccc(-c2nc3cc(NC(=O)CNC(C)CC)ccc3o2)cc1 (centres undefined),2.9,0.8,–,0.6,25
CCCCOn1c(C)c(C(=O)OCC)c2c3nonc3ccc21,–,·,–,·,–
Cn1c(CCN2CCCCC2)nc2cc(NS(=O)(=O)c3ccc(Cl)cc3)ccc21,–,–,9.8,–,–
Cc1ccccc1-c1nnc(Cc2ccccc2)o1,·,–,·,–,·
Cc1oc(-c2ccc(Cl)cc2)nc1CN1CCC(C(=O)N2CCN(Cc3ccccc3)CC2)CC1,–,–,–,2.0,15.5
CCNCCOC(c1ccccc1)c1ccccc1,–,–,–,–,–
Cc1cc(C)c2nc(SCC#N)cc(C)c2c1,–,–,24,–,–
SMILES,Fibroblast inh,HCT116 PTEN-null,H69AR growth 86K,bCat KO growth,HUVEC prolif 384
CCOc1cc2[nH]c(=O)n(Cc3ccc(C(=O)NCCOC)cc3)c(=O)c2cc1OCC,–,–,–,–,–
Cc1c(N2C(=O)c3cccc4cccc(c34)C2=O)c(=O)n(-c2ccccc2)n1C,–,–,–,–,–
CCOC(=O)COc1ccc(S(=O)(=O)Nc2cccc(SC)c2)cc1,47,–,–,–,14
O=C(CS(=O)(=O)c1cn(Cc2ccc(Cl)cc2)c2ccccc12)N1CCCCC1,–,–,–,–,–
CNC(=O)N(C1=NCC(C)(C)S1)c1ccc(F)c(Cl)c1,–,–,15.2,–,–
O=C(CSc1ncnc2c1cnn2-c1ccccc1)Nc1ccc2c(c1)OCO2,–,–,37,–,–
CCOc1ccc(-c2nnn(CC(=O)Nc3cc(OC)cc(OC)c3)n2)cc1OCC,–,–,10,–,–
CCOC(=O)c1ccc(Nc2ncnc3ccc(C)cc23)cc1,–,–,–,–,–
CCOC(=O)N1CC=C2C(C#N)=C(N)C(C#N)(C#N)[C@H](c3cccs3)C2C1 (some centres undefined),–,–,37,–,–
COC(=O)c1[nH]c2c(c1C)C(=O)CC(c1cc(OC)ccc1OC)C2 (centres undefined),–,–,21.8,–,–
